Measurements taken from article PMC2648812 (Journal of computer-aided molecular design, 2008).
“Also recorded” adds a separate entry of the source. Non-standard residues stand in square brackets, D forms with d. Residues, ends and D or L forms follow the SMILES beside them. ξ: configuration not given here. ξT = CC(O)C(N)C(=O)O

Columns and labels:
[1] = system: PDZ domain; conditions: previous virtual screening; cited from earlier work
[2] = target: T1, mouse Dvl1 PDZ domain (Mus musculus, UniProt P51141); experiment: 15N HSQC NMR chemical shift perturbation titration; type: binding
T1 sequence (P51141 247-341): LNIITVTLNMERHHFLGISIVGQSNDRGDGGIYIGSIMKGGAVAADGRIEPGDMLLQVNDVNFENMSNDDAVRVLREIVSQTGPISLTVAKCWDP
Method in brief: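 15N-labeled mouse Dvl1 PDZ domain (residues 247-341) at 0.2-0.3 mM in 100 mM potassium phosphate pH 7.5, 10% D2O, 0.5 mM EDTA; 15N HSQC at 600 MHz, 25 °C. Five titration points (ligand:protein 1 to 15); Arg322 shift perturbation tracked, reported at about 10 equivalents. One-site model with dilution correction and two-parameter nonlinear least-squares fit gave KD. μM values were rescaled against the reference inhibitor's earlier fluorescence KD.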

[3] = target: PDZ domain; conditions: fluorescence spectroscopy, earlier studies; cited from earlier work
[4] = system: Wnt signaling (second axis formation); conditions: Xenopus, Wnt3A upstream of Dvl; cited from earlier work

Compound	binding to the PDZ domain [1]	Kd [2]	Δδ chemical shift perturbation changes of Arg322 ([2]; 10.4 equivalents of NSC668036)	Exchange regime (in words) ([2]; NMR titration of 15N-labeled PDZ domain)	difference between KDs by NMR and by fluorescence ([2]; NSC668036, NMR KD versus fluorescence KD)	Exchange regime ([2]; from intermediate exchange (++++) to fast exchange (+) with the PDZ domain)	Kd [3]	second axis formation induced by Wnt3A [4]
COC(=O)C(CON)C(=O)NC(=O)C(N)CON (stereo not drawn) [NSC119132, methyl 3-((2-amino-3-(aminooxy)propanoyl)amino)-2-((aminooxy)methyl)-3-oxopropanoate]	non-binders; also recorded: do not bind to the PDZ domain							
CC(O)C(N)C(=O)NCC(=O)NCC(=O)O (stereo not drawn) [NSC344681, ((((2-amino-3-hydroxybutanoyl)amino)acetyl)amino)acetic acid] (H-[ξT]-Gly-Gly-OH)	non-binders; also recorded: do not bind to the PDZ domain							
CC(NC(=O)C(OC(=O)C(C)NC(=O)OC(C)(C)C)C(C)C)C(=O)OC(C(=O)O)C(C)C (stereo not drawn) [NSC668036, 9,15-diisopropyl-2,2,6,12-tetramethyl-4,7,10,13-tetraoxo-3,8,14-trioxa-5,11-diazahexadec an-16-oic acid]		27 mM	0.035	fast exchange regime	114 fold	+	0.237 mM	inhibited the second axis formation
